Sampled rows, rich in hits. Any-hit rate of the full collection: about 1.9%.
CHRM5 antagonist: blocks acetylcholine activation of human M5 receptor. CHO-hM5 cells, Fluo-8 calcium fluorescence, ACh EC80. inhibition, % at 3 µM. 360,000 compounds, 0.59% hits. AID 624040;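 active = inhibition above a per-plate cutoff, the mean of that plate's test compounds plus 3 SD, cut at about 27% in these data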;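 note: 0% = acetylcholine EC80 with DMSO and 100% = DMSO without agonist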
M4 ag: CHRM4 agonism in calcium assay; CHO-K1 hM4/Gqi5, Fluo-8 calcium fluorescence; vehicle 0%, full acetylcholine response 100%; activation, % at 3 µM; 360,000 compounds, 0.14% hits;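 active = activation above the run mean over all test wells plus 3 SD, cut at about 32% in these data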;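 note: peak over basal fluorescence ratio per well then scaled between controls; 0% = DMSO wells and 100% = acetylcholine at EC100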
Target sequence (P08173 whole entry, looked up): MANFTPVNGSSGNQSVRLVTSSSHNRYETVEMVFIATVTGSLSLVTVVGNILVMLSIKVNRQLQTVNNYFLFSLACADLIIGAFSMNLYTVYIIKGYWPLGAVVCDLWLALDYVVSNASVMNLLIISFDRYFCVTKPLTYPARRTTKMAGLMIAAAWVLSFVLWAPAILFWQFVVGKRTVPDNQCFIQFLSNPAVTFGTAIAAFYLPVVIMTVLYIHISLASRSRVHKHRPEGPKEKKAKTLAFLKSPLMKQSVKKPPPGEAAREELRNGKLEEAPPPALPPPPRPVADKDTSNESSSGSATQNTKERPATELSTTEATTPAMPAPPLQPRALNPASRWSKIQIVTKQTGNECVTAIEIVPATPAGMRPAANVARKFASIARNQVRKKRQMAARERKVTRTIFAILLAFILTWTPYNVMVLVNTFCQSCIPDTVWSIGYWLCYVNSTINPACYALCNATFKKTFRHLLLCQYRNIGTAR
CHRM5 agonist: agonists of human muscarinic M5 receptor (CHRM5); P08912; CHO-K1 hM5 cells, Fluo-8 calcium fluorescence; 0% DMSO wells, 100% maximal acetylcholine response; activation, % at 3 µM; 360,000 compounds, 0.19% hits;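 active = activation above the run's mean over test compounds plus 3 SD, cut at about 23% in these data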;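 note: signal is peak over basal fluorescence ratio across the kinetic read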
M5 PAM: CHRM5 positive allosteric modulation | activation, % at 3 µM | AID 624038 | P08912 | 360,000 compounds, 0.3% hits | CHO-K1 hM5, Fluo-8 calcium, ACh EC20 PAM; 0% = ACh EC20, 100% = ACh EC100;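 active = activation above the run cutoff, the mean activation of all test compounds plus 3 SD, cut at about 18% in these data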
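Measured by: Fluo-8 calcium fluorescence; material: human M5 receptor in CHO-K1 cells; schedule: Post-acetylcholine fluorescence recording 140 s; benchmarks: low control EC20 acetylcholine (0%), high control EC100 acetylcholine (100%); read-out: Max/basal fluorescence ratio as % of EC20–EC100 ACh window; compound: single dose, 3 µM nominal final test concentration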
CHRM4 PAM: potentiates acetylcholine response at human M4 receptor | P08173 | CHO-K1 hM4/Gqi5, Fluo-8 calcium fluorescence, ACh EC20; 0% = ACh EC20, 100% = maximal ACh | activation, % at 3 µM | 360,000 compounds, 0.4% hits | AID 624126;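 active = activation above its plate's cutoff, the mean activation of sample wells plus 3 SD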
CHRM4 antagonist: antagonists of human muscarinic M4 receptor (CHRM4); inhibition, % at 3 µM; CHO-hM4 cells, ACh EC80, Fluo-8 calcium fluorescence; P08173; 360,000 compounds, 0.73% hits;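 active = inhibition above its plate's cutoff, the mean inhibition of sample wells plus 3 SD, cut at about 27% in these data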;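 note: 0% = acetylcholine EC80 with DMSO and 100% = DMSO without agonist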
The depositor's hits bear a star.

SMILES	CHRM5 antagonist	M4 ag	CHRM5 agonist	M5 PAM	CHRM4 PAM	CHRM4 antagonist
CC(=O)OCCCN(C)CC/C=C1/c2ccccc2CSc2ccccc21	19	3	-20	-35	-53	36*
c1ccc(CNc2nc(NCc3ccccc3)c3ccccc3n2)cc1	39*	45*	10	-21	-17	49*
Cn1c(SCC(=O)c2cc(Cl)c(Cl)s2)nnc1-c1ccco1	-11	1	6	19*	-8	2
Cc1ccc(N(C(=O)CS(=O)CC(=O)Nc2ccc(F)cc2)C(C(=O)NC2CCCCC2)c2ccco2)cc1 (stereo not drawn)	-2	1	-2	2	-2	3
Cc1c(N=C/C=C/c2ccccc2)c(=O)n(-c2ccccc2)n1C	27	0	-7	-23	-17	53*
CCC1Nc2ncnc(N3CCOCC3)c2N(Cc2ccc(Cl)cc2)C1=O (stereo not drawn)	14	2	-2	-3	24*	9
Clc1ccc(-n2c(SC/C=C/c3ccccc3)nnc2-c2cccnc2)cc1	-3	4	0	-3	1	12
COc1cc(/C=C2\SC(=S)N(NC(=O)c3ccccc3O)C2=O)ccc1O	21	33*	20	-12	-18	20
COc1ccc(-c2cc(C(N)=O)nc(N3CCCCCC3)n2)cc1	-14	-1	-4	12	28*	-5
COCCCNc1c2c3c(cccc3[nH]c1=O)C(=O)c1ccccc1-2	41*	305*	94*	-26	-18	53*
CC(NC(=O)Nc1cccc(Cl)c1)C(c1cccs1)N1CCCC1 (stereo not drawn)	9	9	0	-2	-2	3
CCCCNc1c(-c2ccc(OC)c(SC(C)CC)c2)nc2cnccn12 (stereo not drawn)	21	5	-6	-21	-3	-1
CCCCNc1c(-c2ccc(OC)c(Sc3ccc(OC)cc3)c2)nc2ccccn12	27*	17	-3	-31	-8	39*
O=C(CC1C(=O)NCCN1Cc1c(F)cccc1Cl)NC1CCCC1 (stereo not drawn)	6	1	-1	-11	-9	4
Brc1ccccc1OCCCCn1cnc2ccccc21	29*	14	6	-23	-14	9
Cc1cc(OCC(=O)Nc2cccc(S(=O)(=O)N3CCCCC3)c2)ccc1Cl	14	5	2	-15	-7	4
O=C(C[n+]1cc(-c2ccc(Cl)cc2)n2c1CCC2)N1c2ccccc2Sc2ccccc21	99*	9	-10	-18	-19	97*
NNC(=O)c1oc2nc(-c3cccs3)cc(-c3ccco3)c2c1N	25	13	0	15	26*	14
CC(C)N1CCN(c2ccncc2S(=O)(=O)N2CCCCC2)CC1	65*	0	-3	-20	-11	24
Cc1ccccc1S(=O)(=O)NC(=O)C1(C)CCN1C(=O)CC1CCCC1 (stereo not drawn)	3	1	1	-1	6	-7
CC(C)C[C@@]12C(=O)N(c3cccc(Cl)c3)C(=O)N1[C@H](c1ccc(Br)cc1)[C@@H]1C(=O)N(C(C)(C)C)C(=O)[C@@H]12	8	1	0	-1	3	6
CC(NS(=O)(=O)OCC(Cl)(Cl)Cl)c1ccc(C(C)(C)C)cc1 (stereo not drawn)	15	4	-11	-25	-13	45*
CCCNC(=O)C1(C)CCN1C(=O)Cc1ccc(C(C)C)cc1 (stereo not drawn)	0	0	1	-3	0	-1
O=C(Nc1cccc(C(=O)Nc2cccc(Br)c2)c1)c1ccccc1	30*	23	8	-27	-11	18
COc1ccc(-c2nnc(N3CCOCC3)c3ccccc23)cc1	5	0	-2	-1	-3	4
SMILES	CHRM5 antagonist	M4 ag	CHRM5 agonist	M5 PAM	CHRM4 PAM	CHRM4 antagonist
CCOc1ccc(N2CC(O)(c3cccs3)[N+]3=C2CCCC3)cc1 (stereo not drawn)	36*	1	-17	-33	-18	26
CN(C)/C=C1\C=C2C(=O)c3ccccc3N2C1=O	25	65*	110*	-23	-30	10
CC(=O)N1c2ccc(S(=O)(=O)N3CCC(C(=O)Nc4ccc(C)cn4)CC3)cc2CC1C (stereo not drawn)	-4	4	-1	-2	3	-8
CCCCS(=O)(=O)c1sc2nc(C)cc(C)c2c1N	-11	2	7	21*	6	-2
Cc1ccc(C)c(N2CCN(S(=O)(=O)c3ccc4c(c3)NC(=O)CC(=O)N4)CC2)c1	4	1	-3	-19	-17	88*
O=C(NCc1cccnc1)c1cccc(S(=O)(=O)N2CCCC2)c1	15	0	-3	-3	-1	5
CCN1CCN(CCn2c(=S)[nH]c3ccccc3c2=O)CC1	73*	0	-12	-25	-17	23
O=C(CC1NCCNC1=O)Nc1ccccc1 (stereo not drawn)	3	2	-1	2	8	-7
O=C(O)C1C(c2ccccc2)C(C(=O)Oc2ccccc2)C1c1ccccc1 (stereo not drawn)	5	0	0	-2	-4	2
O=C(/C(=C\c1ccccc1)c1nc2ccccc2[nH]1)c1ccc(Cl)cc1	0	2	-2	-4	0	-13
COc1ccc(C)cc1NC(=O)CCN1CC(C)OC(C)C1 (stereo not drawn)	0	2	-1	12	20*	-7
O=C(/C=C/c1ccc(F)cc1)Nc1ccc2[nH]c(=O)[nH]c2c1	-2	0	-2	6	-15	2
C=CCn1c(=O)c(C(=O)Nc2ccccc2O)c(O)c2ccccc21	-2	0	-10	-4	-5	4
C[C@H]1c2cccc(O)c2C(O)=C2C(=O)[C@]3(O)C(O)=C(C(N)=O)C(=O)[C@@H](N(C)C)[C@@H]3[C@@H](O)[C@@H]21	7	0	27*	-15	-3	8
O=C(CNC(=O)c1ccco1)NCC(=O)OCc1cccc(Cl)c1	-9	1	0	5	44*	5
CCC(C)NC(=O)C(=O)NCc1ccccn1 (stereo not drawn)	-4	1	-1	-1	6	7
CCOC(=O)c1c(S(=O)(=O)NCC(=O)Nc2cc(C)ccc2C)c(C)n(C)c1C	16	-1	-5	-5	-3	9
CSc1ccc(/C=N/NC(=O)CN2CCN(Cc3ccc(C)cc3)CC2)cc1	-2	1	-5	0	-18	42*
O=C1C=C(N2CCOCC2)c2ccccc2C1=O	5	2	2	4	6	-6
CCOC(=O)C1(O)CC(C)=NN1C(=O)c1cccc(Cl)c1 (stereo not drawn)	3	1	-2	-5	6	-8
Cc1cc(-c2nnc(SCC(=O)Nc3nccs3)o2)no1	-15	-1	7	20*	16	13
O=C(N1CCCC1)C(F)(F)Oc1ccc(F)cc1	-3	1	-2	11	6	0

Screening data deposited in PubChem BioAssay by The Scripps Research Institute Molecular Screening Center.
